The target of data set [1] is T1, Melatonin receptor type 1B (Homo sapiens, UniProt P49286).
T1 sequence (P49286 whole entry): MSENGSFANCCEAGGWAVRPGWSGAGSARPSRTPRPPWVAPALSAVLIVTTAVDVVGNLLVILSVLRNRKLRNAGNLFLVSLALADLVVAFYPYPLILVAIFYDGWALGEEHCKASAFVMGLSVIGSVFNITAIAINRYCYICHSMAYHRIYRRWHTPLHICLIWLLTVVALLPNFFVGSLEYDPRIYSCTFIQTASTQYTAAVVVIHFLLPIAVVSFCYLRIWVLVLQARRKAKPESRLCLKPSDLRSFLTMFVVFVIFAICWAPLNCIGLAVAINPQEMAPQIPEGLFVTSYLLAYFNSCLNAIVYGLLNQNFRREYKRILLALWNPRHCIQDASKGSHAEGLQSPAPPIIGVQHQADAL
The experiment in a line: Displacement of [3H]melatonin from human MT2 receptor expressed in CHO cells after 60 mins by microbeta scintillation method. It counts as cell-based. Background: Loss of bound radioactivity is the signal in a displacement assay; it reports binding, not function.

Data set [2] concerns Liver microsomes. The experiment in a line: Drug metabolism in human liver microsomes assessed as aromatic ring hydroxylation after 30 mins by LC-UV/MS analysis. Conditions: 0.5 h; call rule not given here. It counts as ADME, Microsome. The procedure, abridged:
(§1)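 Rat or human liver microsomes (20 mg protein/ml suspension) were added to start reactions after test compound (1 mM stock) in 50 mM Tris-Cl pH 7.4 with MgCl2 was pre-incubated 30 min at 37 °C. Incubation ran 30 min at 37 °C, shaken in air. Reactions were quenched with ice-cold dichloromethane plus internal standards. Metabolites were separated on C18 (acetonitrile/water gradient 40→60%) and identified by positive-mode MS.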
A general note: Microsomes from liver hold many membrane-bound enzymes, among them those of drug oxidation.

The species entered for data set [3] is Homo sapiens. The experiment in a line: Selectivity ratio of Ki for human MT1 receptor to Ki for human MT2 receptor. The method in brief:
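Whole-cell competition binding on CHO cells stably expressing hMT1 or hMT2, 1.5×10^5 cells per tube. Incubated 60 min at 4 °C, then filtered through GF/C and counted. Means of duplicate experiments. Ratio is MT1 Ki/MT2 Ki.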

For data set [4], the system named is Liver microsomes. The experiment in a line: Drug metabolism in rat liver microsomes assessed as C3'-demethylation after 30 mins by LC-UV/MS analysis. The class given is ADME, Microsome. To be noted: 0.5 h. The procedure, abridged:
as §1

A short description of data set [5]: Intrinsic clearance in human liver microsomes after 30 mins by HPLC/MS analysis. The class given is ADME, Microsome. Conditions: read-out: CLH. The method in brief:
(§2)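 Rat or human liver microsomal incubations at 37 °C were analysed for percent parent remaining over incubation time. k is the slope of the linear regression of ln(% remaining) versus time, and t1/2 = 0.693/k. In vitro intrinsic clearance was derived from t1/2 and used to predict hepatic clearance.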

A short description of data set [6]: Elimination half life in human liver microsomes by HPLC/MS analysis. The class given is ADME, Microsome. To be noted: read-out: beta t1/2. The method in brief: as §2
For data set [7], the system named is Liver microsomes. The experiment in a line: Drug metabolism in rat liver microsomes assessed as aromatic ring hydroxylation after 30 mins by LC-UV/MS analysis. It counts as ADME, Microsome. To be noted: 0.5 h. The method in brief: as §1
Data set [8] in a line: Intrinsic clearance in rat liver microsomes after 30 mins by HPLC/MS analysis. The class given is ADME, Microsome. To be noted: read-out: CLH. The method in brief:
as §2

Data set [9] deals with T1, Melatonin receptor type 1B. The experiment in a line: Agonist activity at human MT2 receptor expressed in CHO cells coexpressing Galpha protein 16z25 assessed as increase in calcium mobilization measured for 3 mins by FLIPR assay. The class given is functional, cell-based. The method in brief:
(§3)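 CHO cells stably expressing human MT1 or MT2 with chimeric Gα16z25 were seeded in growth medium the day before. Fluorescence at 488 nm excitation was followed for 3 min after agonist addition.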
In general terms: Calcium assays in cells follow changes in intracellular calcium, usually with a dye or a luminescent sensor.

Data set [10] is described as follows: Elimination half life in rat liver microsomes by HPLC/MS analysis. Conditions: read-out: beta t1/2. It counts as ADME, Microsome. The procedure, abridged: as §2
Data set [11] relates to Liver microsomes. Kind of data set: Drug metabolism in rat liver microsomes assessed as C3-demethylation after 30 mins by LC-UV/MS analysis. It counts as ADME, Microsome. Conditions: 0.5 h. The method in brief: as §1
Data set [12] has as its target T2, Melatonin receptor type 1A (Homo sapiens, UniProt P48039). The experiment in a line: Displacement of [3H]melatonin from human MT1 receptor expressed in CHO cells after 60 mins by microbeta scintillation method. The class given is cell-based.
The test system of data set [13] is Liver microsomes. Kind of data set: Drug metabolism in human liver microsomes assessed as C3-demethylation after 30 mins by LC-UV/MS analysis. It counts as ADME, Microsome. Conditions: 0.5 h. The method in brief: as §1
The species entered for data set [14] is Homo sapiens. The experiment in a line: Selectivity ratio of EC50 for human MT1 receptor to EC50 for human MT2 receptor. The method in brief:
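Ca2+ mobilization (FLIPR) in CHO clonal lines stably co-expressing hMT1 or hMT2 with chimeric Gα16z25. Cells seeded a day before, loaded with 2 µM Fluo-4 in HBSS (pH 7.5) with 2.5 mM probenecid, 1 h, 37 °C. Fluorescence read 3 min after agonist addition, excitation 488 nm. […] Ratio is MT1 EC50/MT2 EC50.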

Data set [15] has as its system Liver microsomes. Kind of data set: Drug metabolism in human liver microsomes assessed as C3'-demethylation after 30 mins by LC-UV/MS analysis. The class given is ADME, Microsome. To be noted: 0.5 h. The method in brief: as §1
The target of data set [16] is T2, Melatonin receptor type 1A. The experiment in a line: Agonist activity at human MT1 receptor expressed in CHO cells coexpressing Galpha protein 16z25 assessed as increase in calcium mobilization measured for 3 mins by FLIPR assay. The class given is functional, cell-based. The method in brief: as §3

T2 sequence (P48039 whole entry): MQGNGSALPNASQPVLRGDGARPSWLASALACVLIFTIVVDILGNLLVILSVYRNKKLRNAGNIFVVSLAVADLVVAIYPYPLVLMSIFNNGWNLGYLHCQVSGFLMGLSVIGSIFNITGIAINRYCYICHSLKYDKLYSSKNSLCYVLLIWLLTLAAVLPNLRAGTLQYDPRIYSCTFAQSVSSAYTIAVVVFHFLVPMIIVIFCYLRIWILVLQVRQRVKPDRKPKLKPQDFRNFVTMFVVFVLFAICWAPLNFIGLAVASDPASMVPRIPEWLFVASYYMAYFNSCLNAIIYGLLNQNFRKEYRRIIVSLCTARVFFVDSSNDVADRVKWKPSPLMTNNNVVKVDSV

Broadly, the Ki is the equilibrium dissociation constant of an inhibitor or competing ligand from its target. Low readings indicate a stronger hold on the target, high ones a looser hold on the target. Usually EC50 stands for the concentration needed to bring the measured effect to its halfway point. Consider `CCC(=O)NCCCc1cc(OC)ccc1-c1cccc(OC)c1`, for which the inhibition constant Ki in [1] amounted to 0.339 nM; in [12] it was 32.7 nM. In addition, the Drug metabolism entry in the data set on Liver microsomes [2], in the data set with Liver microsomes [4], in the data set on Liver microsomes [7], in the data set on Liver microsomes [11], with Liver microsomes [13] and with Liver microsomes [15] was “Active” throughout. Also, the Ratio Ki in the data set listed under Homo sapiens [3] was 96. For the same compound, the CLint scaled in data set [5] was determined as 21.2 L/h/kg; in [8], 20 L/h/kg. Further, the results for the half-life in data set [6] and in [10] were 5.3 min and 7.5 min, respectively. The values for the 50% effective concentration (EC50) in [9] and in data set [16] were 0.2 nM and 2.94 nM, respectively. Besides, the Ratio EC50 in the data set listed under Homo sapiens [14] stood at 14.
`CCC(=O)NCCCc1cc(OC)ccc1C#Cc1cccc(OC)c1`: the results for the inhibitory constant (Ki) in data set [1] and in data set [12] were 0.073 nM and 38.2 nM, respectively. Besides, the Drug metabolism entry in the data set with Liver microsomes [2], in the data set on Liver microsomes [4], in the data set on Liver microsomes [7], in the data set on Liver microsomes [11], in the data set with Liver microsomes [13] and in the data set on Liver microsomes [15] was “Active” throughout. Besides, the Ratio Ki in the data set listed under Homo sapiens [3] worked out at 527. Further, the CLint scaled in data set [5] came out at 6.13 L/h/kg; in data set [8] it was 6.88 L/h/kg. The half-life in [6] worked out at 18.3 min; in data set [10] it was 21.7 min. Further, the EC50 amounted to 0.11 nM in data set [9] and 8.38 nM in data set [16]. In addition, the Ratio EC50 in the data set filed under Homo sapiens [14] was 77.
Take `CCC(=O)NCCCc1cc(OC)ccc1OCc1cccc(OC)c1`: the figures for the inhibition constant (Ki) in data set [1] and in data set [12] were 0.291 nM and 121 nM, respectively. Besides, the Ratio Ki in the data set filed under Homo sapiens [3] was determined as 417. The CLint scaled in data set [5] came out at 20.4 L/h/kg; in [8], 15.7 L/h/kg. The half-life is 5.5 min in data set [6] and 9.5 min in data set [10]. Further, the EC50 in [9] stood at 0.05 nM; in data set [16] it was 9.03 nM. Also, the Ratio EC50 in the data set filed under Homo sapiens [14] came out at 181.
As for `CCC(=O)NCCCc1cc(OC)ccc1Cc1cccc(OC)c1`, the Ki worked out at 3.39 nM in [1] and 39.5 nM in data set [12]. In addition, the Drug metabolism entry in the data set on Liver microsomes [2], in the data set on Liver microsomes [4], with Liver microsomes [7], in the data set on Liver microsomes [11], with Liver microsomes [13] and in the data set with Liver microsomes [15] was “Active” in each case. Also, the Ratio Ki in the data set filed under Homo sapiens [3] amounted to 12. The values for the CLint scaled in data set [5] and in data set [8] were 18.7 L/h/kg and 17.4 L/h/kg, respectively. In addition, the results for the half-life in data set [6] and in data set [10] were 6 min and 8.6 min, respectively. Besides, the 50% effective concentration (EC50) in [9] was found to be 0.24 nM; in data set [16], 41.6 nM. Besides, in the data set listed under Homo sapiens [14], the Ratio EC50 was found to be 171.
As to `CCC(=O)NCCCc1cc(OC)ccc1CCc1cccc(OC)c1`, the results for the Ki in data set [1] and in [12] were 0.55 nM and 22.2 nM, respectively. The Drug metabolism result in the data set with Liver microsomes [2], in the data set with Liver microsomes [4], in the data set on Liver microsomes [7], with Liver microsomes [11], in the data set on Liver microsomes [13] and in the data set with Liver microsomes [15] was “Active” in each case. In the data set listed under Homo sapiens [3], the Ratio Ki was determined as 40. Besides, the CLint scaled in data set [5] is 22 L/h/kg; in data set [8], 18 L/h/kg. The results for the half-life in data set [6] and in [10] were 5.1 min and 8.3 min, respectively. For the same compound, the concentration giving a half-maximal response (EC50) in data set [9] was determined as 0.024 nM; in [16], 16.3 nM. The Ratio EC50 in the data set filed under Homo sapiens [14] came to 679.
Take `COc1ccc2[nH]cc(CCNC(C)=O)c2c1` [MELATONIN]: the CLint scaled in data set [5] is 1.53 L/h/kg; in data set [8] it was 1.99 L/h/kg. For the same compound, the half-life in data set [6] is 73.2 min; in data set [10], 75.3 min.

For the origin of these results see ChEMBL document CHEMBL2321713 (Bioorg Med Chem, 2013).
